Data from ChEMBL document CHEMBL1145867, “Muraymycins, novel peptidoglycan biosynthesis inhibitors: synthesis and SAR of their analogues” (2003).
In brackets after ≈: the same amount, converted by molar mass. Activity calls are given as the source filed them. The rule behind the calls is not given here.

Tests used:
Staphylococcus aureus [1] = assay: In vitro antimicrobial activity against Staphylococcu aureus GC 2216; type: functional
Outline: (§1)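 Broth microdilution per NCCLS guidance. Serial dilutions of each agent in microtiter plates are inoculated with each organism to 10⁵ CFU/mL and incubated 18–22 h at 35 C in ambient air. MIC is the lowest concentration giving complete growth inhibition, judged by the unaided eye.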

Enterococcus faecalis [2] = assay: In vitro antimicrobial activity against Enterococcus faecalis GC 4555; type: functional; outline: as §1
Staphylococcus aureus [3] = assay: In vitro antimicrobial activity against Staphylococcu aureus GC 4536; type: functional; outline: as §1
Bacteria [4] = assay: In vitro antimicrobial activity against gram-negative organisms (10); type: functional; outline: as §1
Escherichia coli [5] = assay: In vitro antimicrobial activity against Escherichia coli GC 4559; type: functional; outline: as §1
Staphylococcus sp. [6] = assay: In vitro antimicrobial activity against CNS GC 4538; type: functional; outline: as §1
Escherichia coli [7] = assay: In vitro antimicrobial activity against Escherichia coli GC 2214; type: functional; outline: as §1
Pseudomonas aeruginosa [8] = assay: In vitro antimicrobial activity against Pseudomonas aeruginosa GC 2214; type: functional; outline: as §1
[9] = The inhibitory activity of compound against MraY or MurG at 50 ug/mL; Inhibit
Klebsiella pneumoniae = assay: In vitro antimicrobial activity against Klebsiella pneumoniae GC 4534; type: functional; outline: as §1
Staphylococcus sp. [10] = assay: In vitro antimicrobial activity against CNS GC 4547; type: functional; outline: as §1
[11] = The inhibitory activity of compound against MraY or MurG at 6.25 ug/mL; No Inhibition
Staphylococcus sp. [12] = assay: In vitro antimicrobial activity against Staphylococci; type: functional, staphyl ococcus species; outline: as §1
Enterobacter cloacae = assay: In vitro antimicrobial activity against Enterobacter cloacae GC 3783; type: functional; outline: as §1
Escherichia coli [13] = assay: In vitro antimicrobial activity against Escherichia coli GC 3226; type: functional; outline: as §1
[14] = The inhibitory activity of compound against MraY or MurG at 100 ug/mL; Inhibit
Enterococcus sp. = assay: In vitro antimicrobial activity against Enterococci; type: functional; outline: as §1
Enterococcus faecalis [15] = assay: In vitro antimicrobial activity against Enterococcus faecalis GC 842; type: functional; outline: as §1
Serratia marcescens [16] = assay: In vitro antimicrobial activity against In vitro antimicrobial activity against Serratia marcescens GC 4077
Pseudomonas aeruginosa [17] = assay: In vitro antimicrobial activity against Pseudomonas aeruginosa GC 4532; type: functional; outline: as §1
Escherichia coli [18] = assay: In vitro antimicrobial activity against Escherichia coli GC 4560; type: functional; outline: as §1
Candida albicans [19] = assay: In vitro antimicrobial activity against Candida albicans GC 3066; type: functional; outline: as §1
[20] = The inhibitory activity of compound against MraY or MurG at 12.5 ug/mL; No Inhibition
[21] = The inhibitory activity of compound against MraY or MurG at 25 ug/mL; No Inhibition
Staphylococcus aureus [22] = assay: In vitro antimicrobial activity against Staphylococcu aureus GC 1131; type: functional
Outline: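 Broth dilution per NCCLS recommendations. Serial dilutions in microtiter plates inoculated to 10⁵ CFU/mL, then incubated 18–22 h at 35 C in ambient air. MIC taken as the lowest concentration giving complete growth inhibition by unaided eye.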

Serratia marcescens [23] = assay: In vitro antimicrobial activity against Serratia marcescens GC 4077; type: functional; outline: as §1
Enterococcus faecalis [24] = assay: In vitro antimicrobial activity against Enterococcus faecalis GC 2242; type: functional; outline: as §1
[25] = The inhibitory activity of compound against MraY or MurG at 25 ug/mL; Inhibit
[26] = The inhibitory activity of compound against MraY or MurG at 100 ug/mL;Inhibit
Staphylococcus aureus [27] = assay: In vitro antimicrobial activity against Staphylococcus aureus GC 1131; type: functional; outline: as §1
Staphylococcus sp. [28] = assay: In vitro antimicrobial activity against Coagulase-negative staphylococcus GC 4538; type: functional; outline: as §1
Staphylococcus aureus [29] = assay: In vitro antimicrobial activity against Staphylococcus aureus GC 2216; type: functional; outline: as §1
Staphylococcus aureus [30] = assay: In vitro antimicrobial activity against Staphylococcus aureus GC 4536; type: functional; outline: as §1
[31] = The inhibitory activity of compound against MraY or MurG at 12.5 ug/mL; Inhibit
Morganella morganii = assay: In vitro antimicrobial activity against Morganella morganii GC 4531; type: functional; outline: as §1
[32] = The inhibitory activity of compound against MraY or MurG at 25 ug/mL; No inhibition
Staphylococcus sp. [33] = assay: In vitro antimicrobial activity against CNS GC 4538 at 32 ug/ml soluble peptidoglycan; type: functional
Enterococcus faecalis [34] = assay: In vitro antimicrobial activity against Enterococcus faecalis GC 4555 at 32 ug/ml soluble peptidoglycan; type: functional
Staphylococcus aureus [35] = assay: In vitro antimicrobial activity against Staphylococcus aureus GC 1131 at 32 ug/ml soluble peptidoglycan; type: functional
Candida albicans [36] = assay: In vitro antimicrobial activity against Candida albicans […] at 32 ug/ml soluble peptidoglycan; type: functional
Staphylococcus sp. [37] = assay: In vitro antimicrobial activity against Coagulase-negative staphylococcus GC 4538 at 32 ug/ml soluble peptidoglycan; type: functional
Bacteria [38] = assay: In vitro antimicrobial activity against gram-negative organisms (10)
[39] = The inhibitory activity of compound against MraY or MurG at 50 ug/mL; No inhibition
Enterococcus faecalis [40] = assay: In vitro antimicrobial activity against Enterococcus faecalis GC 842 at 32 ug/ml soluble peptidoglycan; type: functional
[41] = The inhibitory activity of compound against MraY or MurG at 12.5 ug/mL; No inhibition
Enterococcus faecalis [42] = assay: In vitro antimicrobial activity against Enterococcus faecalis GC 2242 at 32 ug/ml soluble peptidoglycan; type: functional
[43] = The inhibitory activity of compound against MraY or MurG at 6.25 ug/mL; No inhibition
Staphylococcus aureus [44] = assay: In vitro antimicrobial activity against Staphylococcus aureus GC 4536 at 32 ug/ml soluble peptidoglycan; type: functional
Staphylococcus aureus [45] = assay: In vitro antimicrobial activity against Staphylococcus aureus GC 2216 at 32 ug/ml soluble peptidoglycan; type: functional
Staphylococcus sp. [46] = assay: In vitro antimicrobial activity against CNS GC 4547 at 32 ug/ml soluble peptidoglycan; type: functional
[47] = Staphylococcus sp., read-out: MIC

MIC (Enterococcus faecalis [2]) [µg/mL]	MIC (Bacteria [4]) [µg/mL]	MIC (Staphylococcus sp. [6]; [47]) [µg/mL]	Inhibitory activity [9]	MIC (Staphylococcus sp. [10]) [µg/mL]	Inhibitory activity [11]	MIC (Staphylococcus sp. [12]) [µg/mL]	Inhibitory activity [14]	MIC (Enterococcus sp.) [µg/mL]	MIC (Enterococcus faecalis [15]) [µg/mL]	MIC (Enterococcus faecalis [24]) [µg/mL]	SMILES	MIC (Staphylococcus aureus [1]) [µg/mL]	MIC (Staphylococcus aureus [3]) [µg/mL]	MIC (Escherichia coli [5]) [µg/mL]	MIC (Staphylococcus sp. [6]) [µg/mL]	MIC (Escherichia coli [7]) [µg/mL]	MIC (Pseudomonas aeruginosa [8]) [µg/mL]	MIC (Klebsiella pneumoniae) [µg/mL]	MIC (Enterobacter cloacae) [µg/mL]	MIC (Escherichia coli [13]) [µg/mL]	also measured
8 (≈ 9.41 µM)	64 (≈ 75.3 µM)	4 (≈ 4.7 µM)	Inhibit	4 (≈ 4.7 µM)	inactive	4 (≈ 4.7 µM)	Inhibit	4 (≈ 4.7 µM)	4 (≈ 4.7 µM)	4 (≈ 4.7 µM)	COc1ccc(Cn2c(=O)ccn([C@@H]3OC([C@H](O)[C@H](NCCCNC(=O)[C@@H](C)N)C(=O)OC(C)(C)C)[C@@H](O[Si](C)(C)C(C)(C)C)[C@H]3O[Si](C)(C)C(C)(C)C)c2=O)cc1 (stereo not given in full)	8 (≈ 9.41 µM)	4 (≈ 4.7 µM)	128 (≈ 151 µM)	8 (≈ 9.41 µM)	128 (≈ 151 µM)	128 (≈ 151 µM)	128 (≈ 151 µM)	128 (≈ 151 µM)	128 (≈ 151 µM)	MIC (Serratia marcescens [16]): 128 µg/mL (≈ 151 µM); MIC (Pseudomonas aeruginosa [17]): 128 µg/mL (≈ 151 µM); MIC (Escherichia coli [18]): 128 µg/mL (≈ 151 µM); MIC (Candida albicans [19]): 128 µg/mL (≈ 151 µM); Inhibitory activity [20]: inactive; Inhibitory activity [21]: inactive; MIC (Staphylococcus aureus [22]): 4 µg/mL (≈ 4.7 µM); MIC (Serratia marcescens [23]): 128 µg/mL (≈ 151 µM)
	> 128		Inhibit		inactive	4 (≈ 4.48 µM)		4 (≈ 4.48 µM)			COc1ccc(Cn2c(=O)ccn([C@@H]3OC([C@H](O)[C@H](NCCCNC(=O)[C@H](N)CC(C)C)C(=O)OC(C)(C)C)[C@@H](O[Si](C)(C)C(C)(C)C)[C@H]3O[Si](C)(C)C(C)(C)C)c2=O)cc1 (stereo not given in full)										Inhibitory activity [25]: Inhibit; Inhibitory activity [26]: Inhibit; Inhibitory activity [20]: inactive
16 (≈ 13.3 µM)	8 (≈ 6.66 µM)	1 (≈ 0.832 µM)		8 (≈ 6.66 µM)					4 (≈ 3.33 µM)	32 (≈ 26.6 µM)	COC1C(O)[C@@H](OC(C(NCCCNC(=O)[C@H](NC(=O)[C@@H](NC(=O)N[C@H](C(=O)O)C(C)C)C2CCN=C(N)N2)C(OC(=O)CCCCCCCCCCCN(O)C(=N)N)C(C)C)C(=O)O)[C@H]2O[C@@H](n3ccc(=O)[nH]c3=O)[C@H](O)[C@@H]2O)O[C@H]1CN (stereo not given in full)										MIC (Staphylococcus aureus [27]): 4 µg/mL (≈ 3.33 µM); MIC (Staphylococcus sp. [28]): 2 µg/mL (≈ 1.66 µM); MIC (Staphylococcus aureus [29]): 8 µg/mL (≈ 6.66 µM); MIC (Staphylococcus aureus [30]): 4 µg/mL (≈ 3.33 µM)
							Inhibit				COc1ccc(Cn2c(=O)ccn([C@@H]3OC([C@H](O)[C@H](NCCCNC(=O)[C@H](N)C(C)O)C(=O)OC(C)(C)C)[C@@H](O[Si](C)(C)C(C)(C)C)[C@H]3O[Si](C)(C)C(C)(C)C)c2=O)cc1 (stereo not given in full)										Inhibitory activity [32]: inactive; MIC (Staphylococcus sp. [33]): 4 µg/mL (≈ 4.54 µM); MIC (Enterococcus faecalis [34]): 4 µg/mL (≈ 4.54 µM); MIC (Staphylococcus aureus [35]): 8 µg/mL (≈ 9.09 µM); MIC (Candida albicans [36]): > 128 µg/mL; MIC (Staphylococcus sp. [37]): 4 µg/mL (≈ 4.54 µM); MIC (Bacteria [38]): > 128 µg/mL; Inhibitory activity [39]: inactive; MIC (Enterococcus faecalis [40]): 4 µg/mL (≈ 4.54 µM); Inhibitory activity [41]: inactive; MIC (Enterococcus faecalis [42]): 8 µg/mL (≈ 9.09 µM); Inhibitory activity [43]: inactive; MIC (Staphylococcus aureus [44]): 4 µg/mL (≈ 4.54 µM); MIC (Staphylococcus aureus [45]): 4 µg/mL (≈ 4.54 µM); MIC (Staphylococcus sp. [46]): 8 µg/mL (≈ 9.09 µM)

SMILES	MIC (Enterococcus faecalis [2]) [µg/mL]	MIC (Bacteria [4]) [µg/mL]	MIC (Staphylococcus sp. [6]; [47]) [µg/mL]	Inhibitory activity [9]	MIC (Staphylococcus sp. [10]) [µg/mL]	Inhibitory activity [11]	MIC (Staphylococcus sp. [12]) [µg/mL]	Inhibitory activity [14]	MIC (Enterococcus sp.) [µg/mL]	MIC (Enterococcus faecalis [15]) [µg/mL]	MIC (Enterococcus faecalis [24]) [µg/mL]	MIC (Staphylococcus aureus [1]) [µg/mL]	MIC (Staphylococcus aureus [3]) [µg/mL]	MIC (Escherichia coli [5]) [µg/mL]	MIC (Staphylococcus sp. [6]) [µg/mL]	MIC (Escherichia coli [7]) [µg/mL]	MIC (Pseudomonas aeruginosa [8]) [µg/mL]	MIC (Klebsiella pneumoniae) [µg/mL]	MIC (Enterobacter cloacae) [µg/mL]	MIC (Escherichia coli [13]) [µg/mL]	also measured
CC(C)C(O)[C@@H](N)C(=O)NCCCN[C@H](C(=O)OC(C)(C)C)[C@@H](O)C1O[C@@H](n2ccc(=O)[nH]c2=O)[C@H](O[Si](C)(C)C(C)(C)C)[C@@H]1O[Si](C)(C)C(C)(C)C (stereo not given in full)	2 (≈ 2.54 µM)	> 128	1 (≈ 1.27 µM)	Inhibit	2 (≈ 2.54 µM)	inactive	1 (≈ 1.27 µM)	Inhibit	2 (≈ 2.54 µM)	2 (≈ 2.54 µM)	2 (≈ 2.54 µM)	2 (≈ 2.54 µM)	1 (≈ 1.27 µM)	> 128	2 (≈ 2.54 µM)	128 (≈ 162 µM)	> 128	128 (≈ 162 µM)	128 (≈ 162 µM)	> 128	Inhibitory activity [31]: Inhibit; Inhibitory activity [25]: Inhibit; MIC (Morganella morganii): 128 µg/mL (≈ 162 µM); MIC (Pseudomonas aeruginosa [17]): 128 µg/mL (≈ 162 µM); MIC (Escherichia coli [18]): 32 µg/mL (≈ 40.6 µM); MIC (Candida albicans [19]): 32 µg/mL (≈ 40.6 µM); MIC (Staphylococcus aureus [22]): 1 µg/mL (≈ 1.27 µM); MIC (Serratia marcescens [23]): 128 µg/mL (≈ 162 µM)
